Assay results as given in ChEMBL document CHEMBL1155099, “Natural products in parallel synthesis: triazole libraries of nonactic acid” (2008).
Active and inactive are the calls of the source.

Experiments:
Type in all cases: functional, organism-based
[1] = system: Staphylococcus aureus; test: Antibacterial activity against Staphylococcus aureus at 1 mM by almar blue dye reduction assay
How it was run: (§1)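 Single-point primary screen at 1 mM using Alamar Blue dye reduction as the growth read-out.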

[2] = system: Pseudomonas aeruginosa; test: Antibacterial activity against Pseudomonas aeruginosa at 1 mM by almar blue dye reduction assay; how it was run: as §1
[3] = system: Candida albicans; test: Antifungal activity against Candida albicans at 1 mM by almar blue dye reduction assay; how it was run: as §1
[4] = system: Saccharomyces cerevisiae; test: Antifungal activity against Saccharomyces cerevisiae at 1 mM by almar blue dye reduction assay; how it was run: as §1
[5] = system: Cryptococcus neoformans; test: Antifungal activity against Cryptococcus neoformans at 1 mM by almar blue dye reduction assay; how it was run: as §1
[6] = system: Bacillus anthracis; test: Antibacterial activity against Bacillus anthracis at 1mM by almar blue dye reduction assay
[7] = system: Bacillus subtilis; test: Antibacterial activity against Bacillus subtilis at 1 mM by almar blue dye reduction assay; how it was run: as §1
[8] = system: Escherichia coli; test: Antibacterial activity against Escherichia coli at 1 mM by almar blue dye reduction assay; how it was run: as §1
[9] = system: Bacillus cereus; test: Antibacterial activity against Bacillus cereus at 1 mM by almar blue dye reduction assay; how it was run: as §1

Measured: Activity

CCN(CC)C(=O)[C@H](C)[C@H]1CC[C@@H](C[C@@H](C)n2cc(C#Cc3ccc(Oc4ccccc4)cc3)nn2)O1
inactive: all assays above

CC(C)CC#Cc1cn([C@H](C)C[C@@H]2CC[C@H]([C@@H](C)C(=O)N(C)Cc3ccccc3)O2)nn1
inactive: all assays above

CCN(CC)C(=O)[C@H](C)[C@H]1CC[C@@H](C[C@@H](C)n2cc(C#CCC3CCCC3)nn2)O1
inactive: all assays above

C[C@H](C[C@@H]1CC[C@H]([C@@H](C)C(=O)N(C)Cc2ccccc2)O1)n1cc(C#CC2=CCCCC2)nn1
inactive: all assays above

C[C@H](C[C@@H]1CC[C@H]([C@@H](C)C(=O)N(C)Cc2ccccc2)O1)n1cc(C#CCOc2ccc(Br)cc2)nn1
inactive: all assays above

CCN(CC)C(=O)[C@H](C)[C@H]1CC[C@@H](C[C@@H](C)n2cc(C#CCc3ccccc3)nn2)O1
inactive: all assays above

CCOC(=O)C#Cc1cn([C@H](C)CC2CCC([C@@H](C)C(=O)NC(C)C)O2)nn1 (single isomer, unassigned)
inactive: all assays above

CC(C)NC(=O)[C@H](C)[C@H]1CCC(C[C@@H](C)n2cc(C#Cc3ccccc3[N+](=O)[O-])nn2)O1 (single isomer, unassigned)
inactive: all assays above

COc1cccc(OCC#Cc2cn([C@H](C)C[C@@H]3CC[C@H]([C@@H](C)C(=O)N4CCCC4)O3)nn2)c1OC
inactive: all assays above

Cc1cccc(NC(=O)NCC#Cc2cn([C@H](C)CC3CCC([C@@H](C)C(=O)N(C)Cc4ccccc4)O3)nn2)c1 (single isomer, unassigned)
inactive: all assays above

C[C@H](C[C@@H]1CC[C@H]([C@@H](C)C(=O)N2CCCC2)O1)n1cc(C#Cc2ccccc2)nn1
not listed: [4]
inactive: all other assays above

C[C@H](C[C@@H]1CC[C@H]([C@@H](C)C(=O)N2CCCC2)O1)n1cc(C#CCC2CCCC2)nn1
inactive: all assays above

C[C@H](C[C@@H]1CC[C@H]([C@@H](C)C(=O)N2CCN(CC3CCCO3)CC2)O1)n1cc(C#Cc2ccccc2)nn1 (stereo partly specified)
inactive: all assays above

COc1ccc(C#Cc2cn([C@H](C)C[C@@H]3CC[C@H]([C@@H](C)C(=O)N4CCCC4)O3)nn2)cc1
inactive: all assays above

CCCCCC#Cc1cn([C@H](C)C[C@@H]2CC[C@H]([C@@H](C)C(=O)N3CCN(CC4CCCO4)CC3)O2)nn1 (stereo partly specified)
inactive: all assays above

C[C@H](C[C@@H]1CC[C@H]([C@@H](C)C(=O)N2CCCC2)O1)n1cc(C#CCc2ccccc2)nn1
inactive: all assays above

C[C@H](C[C@@H]1CC[C@H]([C@@H](C)C(=O)N2CCCC2)O1)n1cc(C#Cc2ccc(-c3ccccc3)cc2)nn1
inactive: all assays above

C[C@H](C[C@@H]1CC[C@H]([C@@H](C)C(=O)N(C)Cc2ccccc2)O1)n1cc(C#Cc2cccc3ccccc23)nn1
inactive: all assays above

CCN(CC)C(=O)[C@H](C)[C@H]1CC[C@@H](C[C@@H](C)n2cc(C#Cc3ccc(C(F)(F)F)cc3)nn2)O1
inactive: all assays above

COc1ccc(C#Cc2cn([C@H](C)C[C@@H]3CC[C@H]([C@@H](C)C(=O)NC(C)C)O3)nn2)cc1
inactive: all assays above

CC(C)NC(=O)[C@H](C)[C@H]1CC[C@@H](C[C@@H](C)n2cc(C#Cc3ccc(Oc4ccccc4)cc3)nn2)O1
inactive: all assays above

CC(C)NC(=O)[C@H](C)[C@H]1CC[C@@H](C[C@@H](C)n2cc(C#CCC3CCCC3)nn2)O1
inactive: all assays above

C[C@H](CC1CCC([C@@H](C)C(=O)N(C)Cc2ccccc2)O1)n1cc(C#CCOC(=O)OCc2ccccc2)nn1 (single isomer, unassigned)
inactive: all assays above
